Shown are actives, neighbours in structure and some others; about 1.2% of the full set was active somewhere.
Efflux pump mplx: blocks antifungal efflux pumps in multiplex yeast assay | 330,000 tested, 0.44% active | AID 485275 | inhibition, % at 10 µM | S. cerevisiae Candida pump triplex, Nile Red efflux;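 active = plate passing quality check with inhibition over a set limit, or well fluorescence over plate mean plus 4 SD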;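 also: Nile Red retained in pooled yeast measured as flow cytometry median fluorescence; higher means more Nile Red kept so more efflux inhibition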
SR-BI DiI-HDL act: activators of SR-BI mediated HDL lipid uptake | CHO ldlA[mSR-BI] cells, DiI-HDL uptake fluorescence, 3 h; 100 = double the neutral-control signal | activation, % at 12.5 µM | 320,000 tested, 0.096% active;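 active = mean replicate activation of at least 60% and every replicate at or above 60%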
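system = CHO ldlA[mSR-BI] cells, LDL receptor-null, SR-BI overexpressing | medium = Ham's F12 with 0.5% BSA, HEPES 25 mM, pH 7.4 | probe or stimulus = DiI-HDL 10 µg/mL | compound dosing = single-point compound dose | incubation = compound exposure 3 h, 37 °C | technique = DiI fluorescence, bottom read | read-out = cell-associated DiI fluorescence as measure of HDL uptake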
FN deposition inh: fibronectin deposition inhibition. AH1F fibroblasts, Alexa488-fibronectin deposition fluorescence, overnight. inhibition, % at 12.6 µM. 350,000 tested, 0.086% active;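 active = mean inhibition across replicates of 30% or more, regardless of how many single replicates reach that level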
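material = AH1F fibroblast monolayer depositing Alexa488-labelled fibronectin into matrix | amount = 10000 AH1F cells/well | buffer or medium = DMEM plus 2% serum, read in PBS | incubation = 1 h cell adhesion before compound, then overnight fibronectin incubation | detection = fluorescence at 485 nm excitation, 525 nm emission | evaluation = percent inhibition as loss of matrix-bound fibronectin fluorescence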
SR-BI HDL uptake: blocks mouse SR-BI lipid uptake from DiI-HDL; Q61009; ldlA[mSR-BI] CHO cells, DiI-HDL uptake fluorescence, 3 h; inhibition, % at 12.5 µM; 320,000 tested, 0.96% active; AID 488896;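 active = mean replicate inhibition of at least 70% and a set share of replicates each scoring 70 or more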
Target sequence (Q61009 whole entry, looked up): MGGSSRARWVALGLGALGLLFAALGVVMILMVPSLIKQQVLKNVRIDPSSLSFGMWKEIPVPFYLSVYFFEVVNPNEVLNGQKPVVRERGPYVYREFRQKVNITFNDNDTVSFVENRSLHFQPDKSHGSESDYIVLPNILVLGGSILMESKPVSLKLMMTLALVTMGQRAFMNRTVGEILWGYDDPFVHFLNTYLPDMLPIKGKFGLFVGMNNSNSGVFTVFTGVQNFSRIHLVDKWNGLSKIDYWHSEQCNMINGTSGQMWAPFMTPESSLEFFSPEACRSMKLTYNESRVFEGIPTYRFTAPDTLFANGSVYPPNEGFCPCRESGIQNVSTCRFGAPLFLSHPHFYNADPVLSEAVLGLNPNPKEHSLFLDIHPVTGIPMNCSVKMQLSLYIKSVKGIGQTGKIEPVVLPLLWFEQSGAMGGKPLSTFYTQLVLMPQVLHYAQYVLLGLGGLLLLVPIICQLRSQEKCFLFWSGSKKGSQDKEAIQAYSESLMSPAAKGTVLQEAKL
CaV13 FRET inh: Primary screen for inhibitors of IQ motif and Ca2+-dependent inactivation inhibitor domain binding in CACNA1D, Förster resonance energy transfer in living cells, …. HEK cells, CFP/YFP FRET ICDI-IQ, plate reader, 10 min; percent FRET-ratio fall versus neutral wells. inhibition, % at 12.3 µM. 340,000 tested, 0.098% active. AID 743397;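 active = mean replicate inhibition of at least 30% and at least 1% of replicates passing that level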
Hits are given with their value; - = inactive; . = not tested or not shown; + = active, no number.

SMILES	Efflux pump mplx	SR-BI DiI-HDL act	FN deposition inh	SR-BI HDL uptake	CaV13 FRET inh
N#Cc1nc(-c2ccc(OCc3ccc(Cl)cc3)cc2)oc1N1CCOCC1	-	-	.	75	-
Cc1cc(NC(=O)c2cccnc2Cl)ccc1NC(=O)c1cc2ccccc2o1	-	-	-	77.2	-
C[C@@H]1CN(C)C(=O)Cc2cc(NS(C)(=O)=O)ccc2O[C@@H]1CN(C)C	.	.	-	.	.
COc1ccc(C(=O)Nc2nc3ccc(OC)cc3s2)cc1	-	-	-	-	-
COc1cc(/C=N/N(C)c2ccccc2)ccc1O	-	-	.	-	-
CCOc1ccc(C2CC(c3c(O)c4ccccc4oc3=O)=NN2c2ccccc2)cc1OC (configuration not stated)	-	.	-	.	165
COc1ccc(-c2cn(CC[C@@H]3CC[C@H](NC(=O)Nc4ccc(F)cc4)[C@H](CO)O3)nn2)cc1	.	.	-	.	.
COc1ccc(C(=O)Nc2cc(OC)c(NC(=O)c3ccco3)cc2OC)cc1	-	-	-	-	-
Cc1nn(-c2ccccc2)c(C)c1NC(=O)COC(=O)c1ccccc1	-	-	-	-	-
Cc1ccccc1N1CCN(C2CCCN(C(=O)c3noc4c3CCCC4)C2)CC1 (configuration not stated)	-	-	-	83	-
COCC(=O)Nc1ccc2c(c1)[C@H]1C[C@H](CC(=O)NCCN3CCCCC3)O[C@H](CO)[C@H]1O2	.	.	-	.	.
COc1cc(C(=O)Nc2ccc3c(c2)OCCO3)ccc1OC(C)C	-	-	.	-	-
CCc1cc2c(=O)c(-c3cscn3)coc2c(CN(C)C)c1O	-	-	.	-	.
CC[C@H](C)[C@@H]1NC(=O)[C@@H](CC(C)C)NC(=O)[C@H](C(C)C)NC(=O)[C@H]2CSSC[C@H](NC1=O)C(=O)N2	.	.	34	.	-
Cc1nn(C)cc1NC(=O)C[C@@H]1CC[C@H]2[C@H](COc3ccc(NC(=O)C4CCC4)cc3C(=O)N2C)O1	.	.	-	.	.
CO[C@H]1CN(C)C(=O)c2cc(NS(=O)(=O)CC(F)(F)F)ccc2OC[C@@H](C)N(CCC(F)(F)F)C[C@@H]1C	.	.	-	.	.
CCc1ccc2c(c1)C(c1ccc([N+](=O)[O-])cc1)=NNC(c1ccc(C)cc1)=N2	-	-	-	75	-
COc1ccc(OCC(=O)NNC(=O)C2CCN(c3ncnc4sc(C)c(C)c34)CC2)cc1	-	-	-	-	-
CN(C)S(=O)(=O)c1ccc(C(=O)NCCS(=O)(=O)N2CCN(c3ccc(F)cc3)CC2)cc1	-	-	-	-	-
CCCC#Cc1cnc2c(c1)C(=O)N([C@H](C)CO)C[C@H](C)[C@H](CN(C)C(=O)CN1CCOCC1)O2	.	.	-	.	.
C[C@H](CO)N1C[C@H](C)[C@H](CN(C)S(=O)(=O)c2ccc(Cl)cc2)Oc2ccc(NC(=O)C3CC3)cc2CC1=O	.	.	-	.	.
O=C(CSc1nnc(-c2ccncc2)n1CC1CCCO1)NCc1ccccc1 (configuration not stated)	-	-	.	-	-
COc1ccc2nc(NC(=O)c3cccc(-c4cc5ccccc5oc4=O)c3)sc2c1	-	-	-	77.3	-
COc1cc(O)cc2c1[C@@H]1Oc3c(ccc(O)c3CC=C(C)C)[C@@H]1CO2	-	-	.	85	.
CCOc1ccccc1CNC(=O)c1nn(C)c2c1CS(=O)(=O)c1ccccc1-2	-	-	-	88.2	-
SMILES	Efflux pump mplx	SR-BI DiI-HDL act	FN deposition inh	SR-BI HDL uptake	CaV13 FRET inh
Cc1ccc(-c2nnc(-n3ncc(C#N)c3N)c3ccccc23)cc1C	-	-	-	78.0	-
COc1cc(CN2CCc3ccc(NC(=O)CCc4ccccc4OC)cc3C2)ccc1O	-	-	-	70	-
COc1ccc(NC(=O)N2CCN(c3nc4ccccc4n3C(C)C)CC2)cc1	-	-	.	81.3	-
C[C@H](CO)N1C[C@H](C)[C@@H](CN(C)C(=O)CCC(F)(F)F)OCCCC[C@H](C)Oc2ccc(NC(=O)CCCN(C)C)cc2C1=O	.	.	-	.	.
CCOc1ccc(NC(=O)c2cc3c(C)nc4ccccc4c3o2)cc1	-	-	-	99	-
CCN(CC)C(=O)c1csc(Nc2ccc(C)cc2)n1	-	-	-	-	-
CCC(C)NC(=O)CSc1nnc(-c2cc(-c3ccc(C)cc3)nc3ccccc23)n1N (configuration not stated)	-	-	.	86	-
O=c1c2c3c(sc2nc(NCCO)n1CCc1ccccc1)CCCCC3	-	-	-	-	-
COc1cc(-c2ccc3oc(-c4ccsc4)cc(=O)c3c2)cc(OC)c1OC	-	-	-	73	-
COCCOC(=O)c1c(C)n(C)c2ccc(OC(=O)N3CCOCC3)cc12	-	-	-	-	.
CC(C)c1cc(-c2cc(-c3ccc(Cl)cc3)on2)nc(NC2CCCC2)n1	-	-	-	-	-
CC(=O)c1sc(N/N=C/c2cccc(O)c2)nc1C	-	.	-	.	-
O=C(Nc1ccc(CN2CCOCC2)cc1)c1ccc(-c2cccc([N+](=O)[O-])c2)o1	-	-	-	72.1	-
COc1ccccc1S(=O)(=O)N[C@H]1C=C[C@@H](CC(=O)NCc2cccc(F)c2)O[C@H]1CO	.	.	-	.	.
C=CCSc1nnc(NC(=O)COc2ccccc2)s1	-	-	34	-	-
CCOC(=O)CNC(=O)N1CCc2ccc(NC(=O)c3ccccc3Cl)cc2C1	-	-	-	96	-
COc1ccc(-c2nn(C)c(=O)c3ccccc23)cc1NC(=O)COc1ccc(C)cc1	-	-	-	92	-
COc1cccc(CNC(=O)Cc2csc(NC(=O)Nc3ccccc3OC)n2)c1	-	-	-	78	-
CCOc1ccc(-n2c(SCC(=O)Nc3nccs3)nnc2-c2ccoc2C)cc1	-	.	-	.	179
CCCNC(=O)N1C[C@@H](C)[C@H](OC)CN(C)C(=O)c2ccc(NC(C)=O)cc2OC[C@H]1C	.	.	-	.	.
O=C1C[C@H](c2ccccc2)C(=O)N[C@H](c2ccccc2)C/C=C\C[C@H](c2ccccc2)N1	.	.	-	.	.
COc1ccc(CCNC(=O)c2ccc(N(C)S(=O)(=O)c3ccc(C)cc3)cc2)cc1OC	-	-	-	73.8	-
O=S(=O)(c1ccc(N2CCC(c3ccc(Cl)cc3)=N2)cc1)N(CCO)CCO	-	-	-	-	-
COc1cc(C(=O)NC(=S)Nc2ccc(N3CCCC3)cc2)cc(OC)c1OC	-	-	-	74.6	-
COc1ccc(NC(=O)c2cc(-c3cc(OC)c(OC)c(OC)c3)nc3ccccc23)cc1OC	-	-	-	85	-
SMILES	Efflux pump mplx	SR-BI DiI-HDL act	FN deposition inh	SR-BI HDL uptake	CaV13 FRET inh
O=C(O)C[C@@H]1CC[C@@H](NC(=O)Nc2ccccc2)[C@@H](CO)O1	.	.	-	.	.
C[C@@H]1CN([C@H](C)CO)C(=O)CCCn2cc(nn2)CO[C@H]1CN(C)Cc1ccc(C(=O)O)cc1	.	.	-	.	.
O=C(Cc1csc(-c2ccccc2)n1)NCc1ccccc1F	-	.	-	.	38
Cc1ccccc1C(=O)Nc1cccc(C(=O)N/N=C/c2cc(Cl)cc([N+](=O)[O-])c2O)c1	-	-	-	102	-
O=C1N[C@@H](Cc2ccccc2)COCc2cn(nn2)CC[C@H]1Cc1ccccc1	.	.	-	.	.
Cc1ccc(C(=O)NC(=S)Nc2ccc(-c3cc4ccccc4oc3=O)cc2)c(C)c1	-	-	.	82.0	.

High-throughput results from PubChem.
